# MT stabilize HCS = microtubule stabilization, imaging screen; HeLa tubulin immunostaining HCS, 24 h; share of cells brighter than vehicle mean+2SD; hit rate 0.83% among 200,000; % tubulin-high responders, % at 10 µM;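 active = plate Z-score above 3 for both tubulin-high and condensed-nucleus cell shares, with cell loss under 80%, at 10 µM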;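 also: anti alpha tubulin signal scored within the nucleus-defined area of each cell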
# Autophagy mod = alters autophagy in cells; hit rate 0.98% among 190,000; AID 463193; MEF GFP-LC3 puncta imaging; test concentration mostly 10 µM; calls only at 10 µM (by protocol);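 active = percentage of spot-positive cells more than 3 SD above its plate mean, without a fluorescence outlier flag or 80% toxicity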;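 also: spot-positive cell cutoff set from DMSO-treated cells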
# CHOP inhibitor = blocks CHOP induction under ER stress; CHO-K1 CHOP-promoter luciferase, tunicamycin-induced, 15-18 h; inhibition, % at 10 µM; hit rate 3.8% among 220,000; AID 2732;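 active = compounds that reduced the stress-induced luciferase reporter signal by more than about 70% of percent inhibition, limit read from the data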;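 also: 0% = tunicamycin plus vehicle and 100% = wells without tunicamycin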
# Dynein transport = blocks dynein driven cargo transport along microtubules | 3617.4 mouse cells, GR-EGFP nuclear translocation imaging; test concentration mostly 20 µM; stimulated with dexamethasone, 1 µM; hits give low values | z-score, hits read low | hit rate 0.47% among 220,000;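 active = plate z-score of nuclear minus cytoplasmic receptor signal below a set negative limit, without overly bright fluorescence or cell loss, cut at about -3.5 in these data, passing the limit was not always enough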;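 also: z-score of nuclear minus cytoplasmic ring GR-EGFP intensity difference per well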
#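 Buffer or medium: Induction medium lacking tetracycline, stripped serum | Also added: Dexamethasone agonist, 1.0 µM final, for 30 min | Timing: 48 h induction, 1 h compound, 30 min dex at 37 °C | Detection: Formaldehyde fixation, Hoechst nuclear stain, 10x automated fluorescence imaging | Measure: Nuclear versus cytoplasmic GR-EGFP signal, averaged per well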
# Lmaj promast = inhibitors of Leishmania major promastigote growth; Leishmania major promastigotes, resazurin fluorescence viability; inhibition, % at 10 µM; hit rate 9% among 200,000; in the data active = inhibition above about 50%;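 also: promastigotes grown with compound for 44 hours at 28 °C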
# bCat nuc transl = beta-catenin nuclear translocation modulation; HeLa beta-catenin nuclear translocation, immunofluorescence imaging; nuclear translocation activity, % at 5 µM; hit rate 0.3% among 190,000; AID 1665;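 active = nuclear translocation activity above 50% at 5 µM, with a well cell count of 50 or more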;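 also: per-cell ratio of nuclear to cytoplasmic median beta-catenin stain intensity; plate controls were DMSO negative control for no effect and GSK-3 inhibitor IX positive control for full effect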
#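 test system = HeLa cells, endogenous beta-catenin | dosing = single 5 µM dose plus 0.02–20 µM confirmation series | times = compound treatment 24 h, 37°C, 5% CO2 | technique = beta-catenin immunofluorescence imaging with DAPI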
# CHOP confirm = confirmation of CHOP induction inhibitors; shares compounds with CHOP inhibitor; CHO-CHOP promoter luciferase reporter, tunicamycin-induced, luminescence; inhibition, % at 10 µM; hit rate 45% among 2,100;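 active = mean of three repeat readings of reporter signal inhibition above a set limit, cut at about 70% in these data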;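 also: 0% = tunicamycin plus vehicle and 100% = wells lacking tunicamycin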
# Active calls of the source: *; i = inactive; / = not tested or not shown. Hits are enriched below; roughly 12% of the tested compounds scored in any of these assays.
SMILES,MT stabilize HCS,Autophagy mod,CHOP inhibitor,Dynein transport,Lmaj promast,bCat nuc transl,CHOP confirm
C=CCn1c(=N)n(CC(=O)OC)c2ccccc21,3,i,-24,0.6,-3,-3,/
CN1CC2([N+](=O)[O-])CC=C(OCCO)C([N+](=O)[O-])(C1)C2 (stereo unspecified),4,i,16,-0.14,-7,/,/
O=C(Cn1cnc2c(nnn2Cc2ccc(F)cc2)c1=O)Nc1ccccc1,/,/,13,2.7,/,0,/
O=C(c1ccc(COc2ccc3ccccc3c2)o1)N1N=C(C(F)F)CC1(O)C(F)F (stereo unspecified),2,i,111*,0.49,2,-1,56
O=C(Nc1cccc(Cl)c1)Nc1ccccc1C(=O)O,/,/,0,1.1,/,-1,/
O=[N+]([O-])c1ccc(NC(=S)NCCc2ccc(Cl)cc2)cc1,1,i,105*,0.013,91*,-5,94*
CCCCn1nnnc1SCC(=O)Nc1ccc(F)cc1,2,i,10,0.81,-2,-6,/
Oc1c(Cl)cc(Cl)cc1CNc1ccc(Br)cn1,1,i,104*,0.39,-4,-4,-2
COc1ccc(CNC(=O)C(=O)NCC2OCCN2S(=O)(=O)c2cccs2)cc1 (stereo unspecified),3,i,5,-0.61,-4,-2,/
Cc1ccc(-c2nnn3c2nc(Cl)c2ccccc23)cc1,3,i,56,-0.75,48,0,/
O=C(NNc1nc(-c2ccc(Br)cc2)cs1)c1ccco1,4,i,15,-0.12,-4,1,/
CCCCS(=O)CC(COc1ccc(Cl)cc1)OC(=O)c1ccccc1 (stereo unspecified),2,i,104*,-0.19,10,1,22
COc1ccc(-c2nn(-c3ccccc3)cc2/C=N/N=C(N)N)cc1OC,3,i,28,-0.47,46,14,/
COc1ccc(C(C[N+](=O)[O-])C2(c3ccc(OC)c(OC)c3)C(=O)c3ccccc3C2=O)cc1 (stereo unspecified),4,i,104*,-3,100*,0,-165
O=C(CN1CCCC(O)C1)N1c2ccccc2Sc2ccc(C(F)(F)F)cc21 (stereo unspecified),5,i,38,3.1,10,2,/
Cc1ccc(OCCOc2ccc(Br)cc2/C=N\NC(N)=O)cc1,4,i,103*,0.88,5,1,39
COc1ccc(N(CC(=O)Nc2nccs2)S(=O)(=O)c2c(C)[nH]c(=O)[nH]c2=O)cc1,6,i,-33,1.2,-4,0,/
CCCCC(CC)C(=O)Oc1ccc(O)c(C(C)(C)C)c1 (stereo unspecified),1,i,104*,0.76,37,-1,117*
CCCCNC(=O)c1cc(-c2ccc(OC)c(OC)c2)on1,2,/,-18,-0.38,-3,-3,/
CC(CNC(=S)Nc1cc(F)cc(F)c1)CSc1ccc(Cl)cc1 (stereo unspecified),2,i,97*,-0.9,48,-2,86*
Oc1ccc(/C=N/Nc2cc(N3CCCC3)nc(N3CCCC3)n2)cc1,2,i,109*,0.36,13,0,14
CC(C)(O)C#Cc1ccc(CN2CCN(Cc3ccccc3)C(CCO)C2)cc1 (stereo unspecified),2,i,18,2,8,2,/
Cc1cccc(-c2onc3ccc(C4(C)OCCO4)cc23)c1,1,i,106*,-1.1,2,16,32
Cc1sc(NC(=O)c2cccc([N+](=O)[O-])c2)c(C(N)=O)c1-c1ccc(C(C)(C)C)cc1,3,i,107*,-0.33,-3,-1,139*
Fc1ccccc1-c1nc(NCCCN2CCOCC2)c2ccccc2n1,3,i,-30,-0.96,43,-4,/
SMILES,MT stabilize HCS,Autophagy mod,CHOP inhibitor,Dynein transport,Lmaj promast,bCat nuc transl,CHOP confirm
Oc1ccc(/C=N/Nc2nc(-c3ccc(Cl)cc3)cc(C(F)(F)F)n2)cc1,3,i,102*,0.17,2,-1,98*
CC1CCCN(c2nc3c(c(=O)[nH]c(=O)n3C)n2CCCc2ccccc2)C1 (stereo unspecified),4,i,8,1.6,21,0,/
O=C(COC(=O)Cn1cnc2ccccc2c1=O)Nc1cc(Cl)ccc1[N+](=O)[O-],5,i,26,-0.6,-7,1,/
C=CCOC(=O)C1=C(C)NC(SCC(=O)Nc2ccccc2)=C(C#N)C1c1ccco1 (stereo unspecified),3,i,104*,-0.2,8,0,116*
Cc1cc(=O)oc2cc(OCC(=O)N3CC(C)OC(C)C3)ccc12 (stereo unspecified),2,i,0,-0.3,-3,-5,/
CNc1ccc(Br)cc(C(=O)/C=C/c2ccc(Cl)cc2Cl)c1=O,9.3*,i,103*,-3.3,99*,1,-30
O=C(CN(CCc1ccccc1)S(=O)(=O)c1ccc(Cl)cc1)N/N=C/c1ccccc1C(=O)O,10,i,-5,2.1,-2,-3,/
CCOc1ccc(OCc2ccc(C(=O)N3N=C(C(F)F)CC3(O)C(F)F)o2)cc1 (stereo unspecified),2,i,99*,0.55,-8,5,-11
COCCn1cnc2c(c1=O)c1nc3ccccc3nc1n2/N=C/c1cccc(OC)c1,/,/,101*,8.4,/,0,107*
O=C1[C@H]2C(c3ccccc3)=NN(c3ccccc3)[C@H]2C(=O)N1c1ccccc1,2,i,59,-0.38,0,1,/
Clc1ccc(CNC2CCCC2)cc1,3,i,-6,0.053,37,-5,/
CCCCN(C)CCNC(=O)Cn1ncc2c(=O)oc3ccc(C)cc3c21,6,i,-2,-0.59,4,/,/
Cc1ccc(C(=O)CC(=O)c2cc(Cl)ccc2O)cc1,2,i,102*,-0.013,99*,0,72*
Cc1cccc(/C=N/Nc2ccc3ccccc3n2)c1,4,i,97*,-0.49,34,-1,99*
COc1ccccc1NCC(=O)NNCC(=O)Nc1ccc(F)c(Cl)c1,5,i,20,-0.46,7,0,/
CCCn1c(N/N=C(C)\C=C\c2ccccc2)nc2c1c(=O)[nH]c(=O)n2C,3,i,103*,0.39,11,-2,-31
O=C(Nc1nc(NC(=O)c2ccco2)n(-c2ccccc2)n1)c1ccccc1,1,i,106*,-0.4,100*,1,60
